We go through two molecules from publication PMC10205660 (Chemistry (Weinheim an der Bergstrasse, Germany), 2023).

One assay deals with MCF7 (breast cancer). Description: Antiproliferative activity, MCF7. The class given is cell-based.
In another assay the test system is HEK293. Conditions: read-out: IC50 against normal cell line HEK293; cited from earlier work.
For another assay, the system named is A549 (lung cancer). Briefly: Antiproliferative activity, A549. It counts as cell-based.
In assay [1] the test system is Hsp90-dependent client proteins (pAkt, Cyclin D1, GLUT1), Hsp70, Hsp90 in MCF7 cells. The conditions noted are these: MCF7, 48-hour incubation; cited from earlier work.
The next assay concerns MRC5. The conditions noted are these: read-out: IC50 against normal cell line MRC5; cited from earlier work.
A further assay concerns K562 (leukemia). Description: Antiproliferative activity, K562. It counts as cell-based.
Assay [2] deals with Hsp90-dependent client proteins (pAkt, Cyclin D1, GLUT1), Hsp70, Hsp90 in MCF7 cells. The class given is cell-based. The conditions noted are these: MCF7, 48 h, Western blot; versus vehicle 0.25% DMSO. In a few lines: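 MCF7 cells exposed to test compound at the stated amounts for 48 h, alongside vehicle (0.25% DMSO) and 1 μM geldanamycin as the reference Hsp90 inhibitor. Cell lysates were immunoblotted for pAkt, Cyclin D1, GLUT1, Hsp70, Hsp90 and F1F0 ATP synthase.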
(In general: In western blotting, separated proteins are transferred to a membrane and probed.)

Where two headings read alike, the source gives them in different places.

Broadly, the IC50 is the concentration at which inhibition is half-maximal. Turning to `CCCC(O)C(C)C(=O)NC/C=C\CC(C)C(O)C(C)C1C/C=C\CC(C)C(O)Cc2cc(OC)cc(O)c2C(=O)O1` (stereo not shown) [Compound 1, Cruentaren A, reference compound], the IC50 in the assay on MCF7 (breast cancer) (read-out: IC50 values MCF7, MCF7) was 4.67 nM; in the assay on HEK293, greater than 500 nM; in the assay on A549 (lung cancer) (read-out: IC50 values A549, A549), 0.75 nM; in the assay with MRC5, greater than 500 nM; in the assay on K562 (leukemia) (read-out: IC50 values K562, K562) it was 1.5 nM. For the same molecule, the “degradation of Hsp90-dependent client proteins” value in assay [1] was “induced the degradation”.
For the molecule `CCC[C@H](O)[C@@H](C)C(=O)NC/C=C/C[C@@H](C)[C@@H](O)[C@H](C)[C@@H]1C/C=C\C[C@H](C)[C@H](O)Cc2cc(OC)cc(O)c2C(=O)O1` [Compound 16, (2R,3S)-N-((5R,6R,7S,E)-7-((3S,8S,9R,Z)-9,14-dihydroxy-12-methoxy-8-methyl-1-oxo-3,4,7,8,9,10-hexahydro-1H-benzo[c][1]oxacyclododecin-3-yl)-6-hydroxy-5-methyloct-2-en-1-yl)-3-hydroxy-2-methylhexanamide], the IC50 stood at 6.37 nM in the assay on MCF7 (breast cancer) (Homo sapiens, MCF7, read-out: IC50 values MCF7, MCF7); 1750 nM with A549 (lung cancer) (Homo sapiens, A549, read-out: IC50 values A549); 48.3 nM with K562 (leukemia) (Homo sapiens, K562, read-out: IC50 values K562, K562). Also, the “levels of Hsp70 and Hsp90 (heat shock response)” value in assay [2] is given as “remained at the same level as vehicle control”.
